Reference: ChEMBL document CHEMBL5625195, “Identification of novel tetrahydroquinoxaline derived phenyl ureas as modulators of the hepatitis B virus nucleocapsid assembly” (Eur J Med Chem, 2023)

Legend:
Hepatitis B virus [1] = test: Antiviral activity against HBV infected in AML12HBV10 cells assessed as reduction viral replication incubated for 48 hrs; type: functional, organism-based; details: AML12HBV10, 48 h
Method in brief: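 AML12HBV10 cells were seeded at 2 x 10^4 per well without tetracycline. After one day, 2-fold serial dilutions (10 μM to 0.08 μM) were applied for 48 h. Lysates were denatured, neutralized and dot-blotted, then hybridized with a 32P-labelled riboprobe specific for HBV minus-strand DNA and read by phosphorimager. EC50 was the concentration reducing HBV DNA by 50%.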

[2] = Cytotoxicity against mouse AML12 cells assessed as reduction in cell viability incubated for 48 hrs by MTT assay; type: toxicity, cell-based; details: AML12 cells
Method in brief: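 Stable AML12HBV10 hepatocytes (AML12-derived), cultured without tetracycline, were exposed to 2-fold serial dilutions (50 μM to 1.56 μM) for 48 h. Viability was inspected microscopically and quantified by MTT. CC50 was the concentration lowering viability by 50%.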

Hepatitis B virus [3] = test: Antiviral activity against HBV infected in HepDES19 cells assessed as reduction viral DNA incubated for 4 days by qPCR analysis; type: functional, organism-based; details: HepDES19, 96 h
Method in brief: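 HepDES19 (HepG2-derived, tetracycline-inducible HBV) cells in 24-well plates, cultured without tetracycline for 2 days, then mock or serial 2-fold compound dilutions for 4 more days. Cytoplasmic HBV core DNA was extracted and quantified by qPCR. EC50 came from triplicate biological experiments by regression.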

[4] = Cytotoxicity against human HepDES19 cells assessed as reduction in cell viability incubated for 6 days by MTT assay; type: toxicity, cell-based; details: time 6 day
Method in brief: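 Tetracycline-free HepDES19 cells in 96-well plates were exposed to […] serial dilutions (50 μM to 0.39 μM) for 6 days. Viability was checked by microscopy and measured by MTT. CC50 was the concentration reducing viability by 50%.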

## O=C(Nc1ccc(F)c(Cl)c1)N1CCN(C(=O)Nc2cc(Cl)c(F)cc2F)c2ccccc21
Hepatitis B virus [1]
  EC50: 0.39 µM
[2]
  CC50 at 48 h: > 20 µM
Hepatitis B virus [3]
  EC50: 0.95 µM
[4]
  CC50 at 144 h: 16.8 µM

## O=C(Nc1cccc(Cl)c1)N1CCN(C(=O)Nc2ccc(F)c(Cl)c2)c2ccccc21
Hepatitis B virus [1]
  EC50: 0.65 µM
[2]
  CC50 at 48 h: > 100 µM

## O=C(Nc1ccccc1)N1CCN(C(=O)Nc2ccc(F)c(Cl)c2)c2ccccc21
Hepatitis B virus [1]
  EC50: 7.34 µM
[2]
  CC50 at 48 h: > 12.5 µM

## O=C(Nc1ccc(F)c(Cl)c1)N1c2ccccc2NCC1CN1CCOCC1 (stereo not given)
Hepatitis B virus [1]
  EC50: 7.3 µM
[2]
  CC50 at 48 h: > 40 µM

## O=C(Nc1ccc(F)c(Cl)c1)N1CCN(C(=O)Nc2ccc(F)c(Cl)c2)[C@H]2CCCC[C@H]21
Hepatitis B virus [1]
  EC50: > 10 µM
[2]
  CC50 at 48 h: > 100 µM

## O=C(Nc1ccc(F)c(Cl)c1)N1CC2(CCCC2)Nc2ccccc21
Hepatitis B virus [1]
  EC50: > 10 µM
[2]
  CC50 at 48 h: > 100 µM

## [N-]=[N+]=Nc1ccc(NC(=O)N2CCNc3ccccc32)cc1Cl
Hepatitis B virus [1]
  EC50: 1.66 µM
[2]
  CC50 at 48 h: > 100 µM

## O=C(Nc1ccc(F)c(C(F)F)c1)N1c2ccccc2NCC1CN1CCC(F)(F)CC1 (stereo not given)
Hepatitis B virus [1]
  EC50: 0.1 µM
[2]
  CC50 at 48 h: > 50 µM
Hepatitis B virus [3]
  EC50: 0.04 µM
[4]
  CC50 at 144 h: 29.3 µM

## CC1(C)CCN(CC2CNc3ccccc3N2C(=O)Nc2ccc(F)c(Cl)c2)CC1 (stereo not given)
Hepatitis B virus [1]
  EC50: > 10 µM
[2]
  CC50 at 48 h: > 40 µM

## O=C(Nc1ccc(F)c(Cl)c1)c1cccc2c1OCCO2
Hepatitis B virus [3]
  EC50: 1.02 µM
[4]
  CC50 at 144 h: > 50 µM

## O=C(Nc1ccc(F)c(Cl)c1)N1CC(c2ccccc2)Nc2ccccc21 (stereo not given)
Hepatitis B virus [1]
  EC50: 10 µM
[2]
  CC50 at 48 h: > 50 µM

## O=C(Nc1ccc(F)c(Cl)c1)N1CCc2ccccc21
Hepatitis B virus [1]
  EC50: 0.97 µM
[2]
  CC50 at 48 h: > 100 µM

## O=C(Nc1ccc(F)c(Cl)c1)N1CCNc2cc(F)c(F)cc21
Hepatitis B virus [1]
  EC50: 1.78 µM
[2]
  CC50 at 48 h: > 100 µM

## O=C(Nc1ccc(F)c(Cl)c1)N1c2ccccc2NCC1CN1CCC(F)(F)CC1 (stereo not given)
Hepatitis B virus [1]
  EC50: 0.28 µM
[2]
  CC50 at 48 h: > 50 µM

## O=C(Nc1ccc(F)c(C(F)(F)F)c1)N1CCNc2ccccc21
Hepatitis B virus [1]
  EC50: 0.32 µM
[2]
  CC50 at 48 h: > 20 µM

## O=C(Nc1cc(Cl)ccc1F)N1CCNc2ccccc21
Hepatitis B virus [1]
  EC50: 0.77 µM
[2]
  CC50 at 48 h: > 100 µM

## O=S(=O)(Nc1ccc(F)c(Cl)c1)N1CCNc2ccccc21
Hepatitis B virus [1]
  EC50: > 10 µM
[2]
  CC50 at 48 h: > 100 µM

## O=C(Nc1cccc(Cl)c1)N1CCNc2ccccc21
Hepatitis B virus [1]
  EC50: 1.13 µM
[2]
  CC50 at 48 h: > 100 µM

## O=C(NCc1cccc(Cl)c1)N1CCNc2ccccc21
Hepatitis B virus [1]
  EC50: 8.07 µM
[2]
  CC50 at 48 h: > 100 µM

## O=C(Nc1ccc(F)c(Cl)c1)N1CCN(CCCCF)c2ccccc21
Hepatitis B virus [1]
  EC50: > 10 µM
[2]
  CC50 at 48 h: > 50 µM

## O=C(Nc1ccc(F)c(Cl)c1)N1CC(CN2CCOCC2)Nc2ccccc21 (stereo not given)
Hepatitis B virus [1]
  EC50: > 10 µM
[2]
  CC50 at 48 h: > 20 µM

## Cc1cc(NC(=O)N2c3ccccc3NCC2CN2CCC(F)(F)CC2)ccc1F (stereo not given)
Hepatitis B virus [1]
  EC50: 0.27 µM
[2]
  CC50 at 48 h: > 50 µM

## NC1CCN(C(=O)Nc2ccc(F)c(Cl)c2)c2ccccc21 (racemic)
Hepatitis B virus [1]
  EC50: > 10 µM
[2]
  CC50 at 48 h: > 100 µM

## O=C(Nc1cccnc1)N1CCN(C(=O)Nc2ccc(F)c(Cl)c2)c2ccccc21
Hepatitis B virus [1]
  EC50: 5.76 µM
[2]
  CC50 at 48 h: > 100 µM

## CC1CNc2ccccc2N1C(=O)Nc1ccc(F)c(Cl)c1 (stereo not given)
Hepatitis B virus [1]
  EC50: 3.02 µM
[2]
  CC50 at 48 h: > 100 µM

## O=C(Nc1cc(F)c(F)c(F)c1)N1CCNc2ccccc21
Hepatitis B virus [1]
  EC50: 0.63 µM
[2]
  CC50 at 48 h: > 100 µM

## O=C(Nc1ccc(C(O)(C(F)(F)F)C(F)(F)F)cc1)N1CCNc2ccccc21
Hepatitis B virus [1]
  EC50: > 10 µM
[2]
  CC50 at 48 h: > 20 µM

## O=C(NCc1ccccc1)N1CCN(C(=O)Nc2ccc(F)c(Cl)c2)c2ccccc21
Hepatitis B virus [1]
  EC50: > 10 µM
[2]
  CC50 at 48 h: > 20 µM
